Marks after values point to notes of the source that are not given here.
What was measured:
uterus of immature rats = test: Uterotrophic assay in immature female rats; type: in vivo, Sprague Dawley rats; details: 3 days; for Body weight, mean / Uterus wet weight, mean / Uterus/body weight: immature female rats; for Change in wet uterine weight: immature rats
Outline: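 Female Sprague Dawley rats were housed at 23±1°C on a standard diet. From postnatal day 20 they were injected s.c. once daily for 3 days at 10 ml/kg in sesame oil. Doses were test compound at 1 g/kg/day or 17α-ethynylestradiol at 0.1 or 3 µg/kg/day; controls got sesame oil. Vaginal opening and clinical signs were monitored. On day 23, 27 h after the last dose, uteri were excised with ovaries attached and weighed. Dunnett's test was used versus controls.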

[1] = tested on: luminal epithelium of the uterus; test: Histology of uterine luminal epithelial cell height in immature rats; type: in vivo, Sprague Dawley rats; details: 3 days
Outline: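 Rats got daily s.c. doses for 3 days from postnatal day 20 and were killed 27 h after the last dose. Uteri were fixed in Bouin's solution for 24 h, paraffin-embedded, cut as 8 µm serial cross sections and H&E-stained. Luminal epithelial cell height was measured by light microscopy in the mid-region of each horn, in five areas from five sections ~160 µm apart. Mean and SD were reported; Dunnett's test compared groups with sesame-oil controls.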

human ERα = target: T1, human ERα (Homo sapiens, UniProt P03372); test: Ligand binding assay for ERα
T1 sequence (P03372 1-595): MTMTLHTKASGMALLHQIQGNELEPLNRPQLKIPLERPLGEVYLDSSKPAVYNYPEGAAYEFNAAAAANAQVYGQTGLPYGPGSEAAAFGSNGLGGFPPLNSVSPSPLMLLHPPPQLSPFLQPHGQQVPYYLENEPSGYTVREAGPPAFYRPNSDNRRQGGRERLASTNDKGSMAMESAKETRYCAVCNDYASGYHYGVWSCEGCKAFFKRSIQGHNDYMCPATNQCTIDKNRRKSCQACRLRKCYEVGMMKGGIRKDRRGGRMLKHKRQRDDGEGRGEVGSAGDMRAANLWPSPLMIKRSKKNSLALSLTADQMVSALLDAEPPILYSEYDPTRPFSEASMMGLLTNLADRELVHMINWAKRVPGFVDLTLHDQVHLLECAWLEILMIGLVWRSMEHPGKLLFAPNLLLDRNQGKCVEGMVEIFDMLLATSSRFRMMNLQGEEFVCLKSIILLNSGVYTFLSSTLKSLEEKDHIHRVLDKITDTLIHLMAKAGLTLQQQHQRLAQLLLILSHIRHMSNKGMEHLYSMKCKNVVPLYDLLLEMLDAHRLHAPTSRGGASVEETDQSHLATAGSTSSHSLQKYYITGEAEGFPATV

human ERβ = human ERβ (Homo sapiens, UniProt Q92731); test: Ligand binding assay for ERβ
MCF-7 cells = test: MCF-7 cell proliferation assay; type: cell-based, human; details: 1 μM
Outline: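 MCF-7 cells were kept in RPMI-1640 with 10% heat-inactivated FBS at 37°C and 5% CO2. Cells were seeded at 10 000 cells/well in phenol red-free RPMI-1640 with 10% charcoal dextran-treated FBS. After 1 day the medium was changed and cells received test compound (0.001–0.1 mM) or 0.5 nM E2, with or without 1 µM tamoxifen. After three days, proliferation was read by colorimetric MTT assay. Mean and SD of six experiments.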

[2] = 1 g kg^−1 day^−1 s.c., vs vehicle-treated controls

Sequence of human ERβ (Q92731 whole entry): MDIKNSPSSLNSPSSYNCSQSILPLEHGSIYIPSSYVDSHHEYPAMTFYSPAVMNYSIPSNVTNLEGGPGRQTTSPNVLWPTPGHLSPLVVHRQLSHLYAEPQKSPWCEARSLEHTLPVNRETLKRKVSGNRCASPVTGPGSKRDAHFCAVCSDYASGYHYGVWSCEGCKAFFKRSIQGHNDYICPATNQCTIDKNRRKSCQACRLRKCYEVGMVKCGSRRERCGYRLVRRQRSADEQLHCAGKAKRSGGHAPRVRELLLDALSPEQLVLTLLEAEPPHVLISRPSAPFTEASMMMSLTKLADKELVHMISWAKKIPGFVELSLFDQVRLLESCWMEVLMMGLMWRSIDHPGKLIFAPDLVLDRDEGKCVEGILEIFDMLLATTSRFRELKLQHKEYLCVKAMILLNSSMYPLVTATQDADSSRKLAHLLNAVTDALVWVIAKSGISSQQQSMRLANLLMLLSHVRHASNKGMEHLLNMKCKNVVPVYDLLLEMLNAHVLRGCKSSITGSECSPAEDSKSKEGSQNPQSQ

SMILES | Effect upon the ability of E2 to bind to ERα (human ERα) | IC50 (human ERβ) [µM] | Body weight, mean (uterus of immature rats; 1 g kg^−1 day^−1 s.c.) | Uterus wet weight, mean (uterus of immature rats; 1 g kg^−1 day^−1 s.c.) [mg] | Uterus/body weight (uterus of immature rats; 1 g kg^−1 day^−1 s.c.) | Change in wet uterine weight (uterus of immature rats; 1 g kg^−1 day^−1 s.c.) | Hypertrophy of the uterine luminal epithelium [1, 2] | Effect on MCF-7 proliferation when administered alone (MCF-7 cells) | Body weight, mean (uterus of immature rats; 0.1 μg kg^−1 day^−1 s.c.) [g] | Uterus wet weight, mean (uterus of immature rats; 0.1 μg kg^−1 day^−1 s.c.) | Uterus/body weight (uterus of immature rats; 0.1 μg kg^−1 day^−1 s.c.) | Body weight, mean (uterus of immature rats; 3 μg kg^−1 day^−1 s.c.) [g] | Uterus wet weight, mean (uterus of immature rats; 3 μg kg^−1 day^−1 s.c.) | Uterus/body weight (uterus of immature rats; 3 μg kg^−1 day^−1 s.c.) | Increase in wet uterine weight compared with vehicle-treated controls (uterus of immature rats; doses of 0.1 and 3 μg kg^−1 day^−1 s.c.) | Hypertrophy of the uterine luminal epithelium (luminal height) ([1]; 0.1 μg kg^−1 day^−1 s.c.) | Hypertrophy of the uterine luminal epithelium ([1]; 3 μg kg^−1 day^−1 s.c.)
O=C(O)CCCCCCCCCO [10HDA, 10-hydroxydecanoic acid] | little or no effect | 140 | 45.8 g | 25.2 | 0.55 | did not detect an increase | mild hypertrophy |  |  |  |  |  |  |  |  |  | 
CC/C(=C(\c1ccccc1)c1ccc(OCCN(C)C)cc1)c1ccccc1 [tamoxifen] |  |  |  |  |  |  |  | no effect on proliferation |  |  |  |  |  |  |  |  | 
C#C[C@]1(O)CC[C@H]2[C@@H]3CCc4cc(O)ccc4[C@H]3CC[C@@]21C [17αEE2, 17α-ethynylestradiol, reference compound] |  |  |  |  |  |  |  |  | 47.9 | 41.0 ^** mg | 0.87 | 47.1 | 115 ^** mg | 2.5 | over 1.5 fold | only a mild increase in luminal height | marked hypertrophy

The next lines start with results.

Effect upon the ability of E2 to bind to ERα (human ERα) | IC50 (human ERβ) [µM] | SMILES | Body weight, mean (uterus of immature rats; 1 g kg^−1 day^−1 s.c.) | Uterus wet weight, mean (uterus of immature rats; 1 g kg^−1 day^−1 s.c.) [mg] | Uterus/body weight (uterus of immature rats; 1 g kg^−1 day^−1 s.c.) | Change in wet uterine weight (uterus of immature rats; 1 g kg^−1 day^−1 s.c.) | Hypertrophy of the uterine luminal epithelium [1, 2] | Effect on MCF-7 proliferation when administered alone (MCF-7 cells) | Body weight, mean (uterus of immature rats; 0.1 μg kg^−1 day^−1 s.c.) [g] | Uterus wet weight, mean (uterus of immature rats; 0.1 μg kg^−1 day^−1 s.c.) | Uterus/body weight (uterus of immature rats; 0.1 μg kg^−1 day^−1 s.c.) | Body weight, mean (uterus of immature rats; 3 μg kg^−1 day^−1 s.c.) [g] | Uterus wet weight, mean (uterus of immature rats; 3 μg kg^−1 day^−1 s.c.) | Uterus/body weight (uterus of immature rats; 3 μg kg^−1 day^−1 s.c.) | Increase in wet uterine weight compared with vehicle-treated controls (uterus of immature rats; doses of 0.1 and 3 μg kg^−1 day^−1 s.c.) | Hypertrophy of the uterine luminal epithelium (luminal height) ([1]; 0.1 μg kg^−1 day^−1 s.c.) | Hypertrophy of the uterine luminal epithelium ([1]; 3 μg kg^−1 day^−1 s.c.)
little or no effect | 6 | C=C(CC[C@@H](C)[C@H]1CC[C@H]2[C@@H]3CC=C4C[C@@H](O)CC[C@]4(C)[C@H]3CC[C@]12C)C(C)C [24MET, 24-methylenecholesterol] | 47.5 g | 25.9 | 0.55 | did not detect an increase | mild hypertrophy |  |  |  |  |  |  |  |  |  | 
little or no effect | 17 | CCCCCCC/C=C/C(=O)O [2DEA, trans-2-decenoic acid] | 45.9 g | 22.9 | 0.51 | did not detect an increase | mild hypertrophy |  |  |  |  |  |  |  |  |  | 
little or no effect | 90 | O=C(O)/C=C/CCCCCCCO [10H2DA, 10-hydroxy-trans-2-decenoic acid] | 42.9 ^* g | 25.9 | 0.59 | did not detect an increase | mild hypertrophy |  |  |  |  |  |  |  |  |  | 

— publication PMC2529378 (Evidence-based Complementary and Alternative Medicine : eCAM, 2007)
